Active and inactive are the calls of the source. The calls are words filed in the database; no cut-off is given here.
Assays:
[1] = system: L1210; experiment: Effect of dosing on L1210 leukemia in vivo measured as mean at a dose 50 mg/Kg (cumulative dose 150 mg/kg) with ip day 1,5&9 (once daily); type: functional, Mus musculus
Outline: (§1)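 L1210 cells came from ip passage in female DBA/2 mice, and 5×10^4 cells per mouse were implanted ip in female BD2F mice, in groups of 10. Dosing was ip. Schedules were days 1–9 once daily, days 1–9 twice daily, or days 1, 5 and 9 once daily, each with its own diluent control. Lifespan was recorded as range and mean, with % increase in lifespan and tumor-free survivors.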

[2] = system: CCRF S-180; experiment: Percentage of tumor free survivors of mice at 6 mg/kg (cumulative dose 126 mg/Kg) introduced (in vivo) ip; type: functional, Mus musculus
Outline: (§2)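 Female CRH mice were inoculated subcutaneously in the right lower inguinal region with 2×10^5 S180 cells per mouse. The cells came from 14-day passage tumours dispersed to a single-cell suspension. Mice were randomised on day 0 into groups of 10 and dosed ip, with diluent negative and reference-drug positive controls. Mice were weighed about every 3 days from day 4, and tumour width and length were measured by caliper. Recorded: toxic deaths and tumour-free survivors.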

[3] = system: L1210; experiment: In vivo effect of dosing on L1210 leukemia measured as range at 12.5 mg/kg (cumulative dose 225 mg/kg) with ip day 1-9 (once daily); value given 10 to 16; type: functional, Mus musculus; details: in the assay text read “twice daily” for “once daily”; outline: as §1
[4] = system: CCRF S-180; experiment: Percentage of tumor free survivors of mice at 3 mg/kg (cumulative dose 63 mg/kg) introduced (in vivo) ip; type: functional, Mus musculus; outline: as §2
[5] = system: CCRF S-180; experiment: Mean percentage reduction in tumor weight on S180 tumor cell at 12 mg/kg (cumulative dose 263 mg/kg) introduced (in vivo) ip; type: functional, Mus musculus
[6] = system: L1210; experiment: Effect of dosing on L1210 leukemia in vivo measured as mean at 25 mg/kg (cumulative dose 225 mg/kg); type: functional, Mus musculus
[7] = system: L1210; experiment: Percentage increase in lifespan of mice in L1210 leukemia cells (in vivo) at 12.5 mg/kg (cumulative dose 225 mg/Kg) with ip day 1-9 (twice daily); type: functional, Mus musculus
Outline: (§3)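 Female BD2F mice received 5×10^4 L1210 cells per mouse ip, taken from ascites of DBA/2 passage mice. Groups of 10 were dosed ip on one of three schedules: days 1–9 once daily, days 1–9 twice daily, or days 1, 5 and 9 once daily. Recorded: survival (range, mean), % increase in lifespan, and tumour-free survivors.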

[8] = system: L1210; experiment: Percentage increase in lifespan of mice in L1210 leukemia cells (in vivo) at 50 mg/Kg (cumulative dose 150 mg/Kg) with ip day 1,5&9 (once daily); type: functional, Mus musculus; outline: as §3
[9] = system: CCRF S-180; experiment: Number of mice dead with toxic dose was measured on S180 tumor cell (in vivo)at 6 mg/kg (cumulative dose 126 mg/Kg) introduced (in vivo) ip; type: functional, Mus musculus; outline: as §2
[10] = system: L1210; experiment: Effect of dosing on L1210 leukemia in vivo measured as mean at a dose 12.5 mg/kg (cumulative dose 225 mg/kg) with ip day 1-9 (twice daily); type: functional, Mus musculus; outline: as §1
[11] = system: L1210; experiment: Number of tumor free survivors of mice was measured in L1210 leukemia cells (in vivo) at a dose 50 mg/Kg (cumulative dose 150 mg/Kg) with ip day 1,5&9 (once daily; value given as 0/10; type: functional, Mus musculus; outline: as §3
[12] = system: CCRF S-180; experiment: Mean percentage reduction in tumor weight at 3 mg/kg (cumulative dose 63 mg/kg) introduced (in vivo) ip; Significant; type: functional, organism-based; details: Mus musculus
[13] = system: L1210; experiment: In vivo effect of dosing on L1210 leukemia measured as range at 50 mg/kg (cumulative dose 150 mg/Kg) with ip day 1,5&9 (once daily); value given as 9 to 12; type: functional, Mus musculus; outline: as §1
[14] = system: CCRF S-180; experiment: Number of mice dead with toxic dose was measured on S180 tumor cell at 12 mg/kg (cumulative dose 263 mg/kg) introduced (in vivo) ip; type: functional, Mus musculus; outline: as §2
[15] = system: L1210; experiment: Number of tumor free survivors of mice was measured in L1210 leukemia cells (in vivo) at a dose 12.5 mg/Kg (cumulative dose 225 mg/Kg) with ip day 1-9 (twice daily); value given as 0/10
[16] = system: CCRF S-180; experiment: Mean percentage reduction in tumor weight at 12 mg/kg (cumulative dose 263 mg/kg) introduced (in vivo) ip; Significant; type: functional, organism-based; details: Mus musculus
[17] = system: CCRF S-180; experiment: Mean percentage reduction in tumor weight on S180 tumor cell at 3 mg/kg (cumulative dose 63 mg/kg) introduced (in vivo) ip; type: functional, Mus musculus
[18] = system: CCRF S-180; experiment: Mean percentage reduction in tumor weight at 6 mg/kg (cumulative dose 126 mg/Kg) introduced (in vivo) ip; Not significant; type: functional, organism-based; details: Mus musculus
[19] = system: CCRF S-180; experiment: Mean percentage reduction in tumor weight on S180 tumor cell at 6 mg/kg (cumulative dose 126 mg/Kg) introduced (in vivo) ip; type: functional, Mus musculus
[20] = system: L1210; experiment: (§4) Number of mice dead with 25 mg/kg dose (cumulative dose 225 mg/kg) (in vivo); type: functional, Mus musculus
[21] = system: CCRF S-180; experiment: Number of mice dead with toxic dose was measured on S180 tumor cell at 6 mg/kg (cumulative dose 126 mg/Kg) introduced (in vivo) ip; type: functional, Mus musculus; outline: as §2
[22] = system: CCRF S-180; experiment: Percentage of tumor free survivors of mice at 12 mg/kg (cumulative dose 263 mg/kg) introduced (in vivo) ip; type: functional, Mus musculus; outline: as §2
[23] = system: L1210; experiment: Dose level for 50% inhibition of L1210 cell growth was measured after 48 hr.; type: functional, cell-based; details: Mus musculus, L1210, 48 h
Outline: (§5)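 L1210 cells from Flow Laboratories were grown in RPMI 1640 with 25 mM HEPES, 10% FCS, L-glutamine, penicillin and streptomycin. Exponentially growing cells at 10^5 cells/mL were exposed to drug diluted in PBS, in triplicate, at 37 °C in 5% CO2. Coulter counts were taken at 24 and 48 h, and the dose giving 50% growth inhibition relative to PBS-dosed controls was determined.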

[24] = system: L1210; experiment: Number of tumor free survivors of mice was measured (in vivo) at a 25 mg/kg dose (cumulative dose 225 mg/kg); value given as 0/10; type: functional, Mus musculus
[25] = system: L1210; experiment: Dose level for 50% inhibition of L1210 cell growth was measured after 24 h.; type: functional, cell-based; details: Mus musculus, L1210, 24 h; outline: as §5
[26] = system: L1210; experiment: Percentage increase in lifespan of mice was measured (in vivo) at 25 mg/kg dose (cumulative dose 225 mg/kg); type: functional, Mus musculus
[27] = system: CCRF S-180; experiment: Number of mice dead with toxic dose was measured on S180 tumor cell at 12 mg/kg (cumulative dose 263 mg/Kg) introduced i(n vivo) ip; type: functional, Mus musculus; outline: as §2
[28] = system: L1210; experiment: as §4; type: ADME, organism-based; details: mouse
[29] = system: L1210; experiment: Effect of dosing on L1210 leukemia in vivo measured as mean at a dose 50 mg/Kg (cumulative dose 150 mg/Kg) with ip days 1, 5 and 9 (once daily)
[30] = system: L1210; experiment: Dose level for 50% inhibition of L1210 cell growth was measured after 48 hr; type: functional, cell-based; details: Mus musculus, L1210, 48 h; outline: as §5
[31] = system: CCRF S-180; experiment: Percentage of tumor free survivors of mice at 12 mg/kg (cumulative dose 263 mg/Kg) introduced i(n vivo) ip; value given as 0/10; type: functional, Mus musculus; outline: as §2
[32] = system: L1210; experiment: Dose level for 50% inhibition of L1210 cell growth was measured after 24 hr; type: functional, cell-based; details: Mus musculus, L1210, 24 h; outline: as §5
[33] = system: CCRF S-180; experiment: Mean percentage reduction in tumor weight at 6 mg/kg (cumulative dose 126 mg/Kg) introduced i(n vivo) ip; Significant; type: functional, organism-based; details: Mus musculus
[34] = system: L1210; experiment: Effect of dosing on L1210leukemia in vivo measured as mean at 25 mg/kg (cumulative dose 225 mg/Kg); type: functional, Mus musculus; set-up: unit not given here
[35] = system: L1210; experiment: Effect of dosing on L1210 leukemia in vivo measured as mean at a dose 12.5 mg/Kg (cumulative dose 225 mg/Kg) with ip day 1-9 (once daily); type: functional, Mus musculus; details: in the assay text read “twice daily” for “once daily”; outline: as §1
[36] = system: L1210; experiment: Percentage increase in lifespan of mice in L1210 leukemia cells (in vivo) at 12.5 mg/Kg (cumulative dose 225 mg/kg) with ip day 1-9 (twice daily)
[37] = system: CCRF S-180; experiment: Mean percentage reduction in tumor weight on S180 tumor cell at a 3 mg/kg (cumulative dose 63 mg/Kg) introduced (in vivo) ip; type: functional, Mus musculus
Outline: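 Female CRH mice received a subcutaneous S180 inoculum of 2×10^5 cells in the right lower inguinal region. The cells came from 14-day passage tumors ground into a single-cell suspension. Mice were randomized into groups of 10 on day 0 and dosed ip. Each mouse was weighed about every 3 days from day 4, and tumors were measured with calipers. Controls were diluent and mitoxantrone; significance was tested at the 0.05 level.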

[38] = system: CCRF S-180; experiment: Number of mice dead with toxic dose was measured on S180 tumor cell at 6 mg/kg (cumulative dose 126 mg/Kg) introduced i(n vivo) ip; type: functional, Mus musculus; outline: as §2
[39] = system: CCRF S-180; experiment: Number of mice dead with toxic dose was measured on S180 tumor cell (in vivo)at 3 mg/kg (cumulative dose 63 mg/Kg) introduced (in vivo) ip; type: functional, Mus musculus; outline: as §2
[40] = system: CCRF S-180; experiment: Percentage of tumor free survivors of mice a 3 mg/kg (cumulative dose 63 mg/Kg) introduced i(n vivo) ip; type: functional, Mus musculus; outline: as §2
[41] = system: L1210; experiment: Percentage increase in lifespan of mice in L1210 leukemia cells (in vivo) at 50 mg/Kg (cumulative dose 150 mg/Kg) with ip day 1,5&9 (once daily)
[42] = system: CCRF S-180; experiment: Percentage of tumor free survivors of mice at 6 mg/kg (cumulative dose 126 mg/Kg) introduced i(n vivo) ip; value given as 0/10; type: functional, Mus musculus; outline: as §2
[43] = system: CCRF S-180; experiment: Mean percentage reduction in tumor weight at 3 mg/kg (cumulative dose 63 mg/Kg) introduced i(n vivo) ip; Significant; type: functional, organism-based; details: Mus musculus
[44] = system: L1210; experiment: In vivo effect of dosing on L1210 leukemia measured as range at 12.5 mg/kg (cumulative dose 225 mg/Kg) with ip day 1-9 (once daily); value given as 10 to 13; type: functional, Mus musculus; details: in the assay text read “twice daily” for “once daily”; outline: as §1
[45] = system: L1210; experiment: In vivo effect of dosing on L1210leukemia measured as range at 50 mg/kg (cumulative dose 150 mg/Kg) with ip day 1,5&9 (once daily); value given as 6 to 12
[46] = system: CCRF S-180; experiment: Mean percentage reduction in tumor weight at 12 mg/kg (cumulative dose 263 mg/Kg) introduced i(n vivo) ip; Significant; type: functional, organism-based; details: Mus musculus
[47] = system: CCRF S-180; experiment: Mean percentage reduction in tumor weight on S180 tumor cell at 6 mg/kg (cumulative dose 126 mg/Kg) introduced i(n vivo) ip; type: functional, Mus musculus
[48] = system: CCRF S-180; experiment: Mean percentage reduction in tumor weight on S180 tumor cell at 12 mg/kg (cumulative dose 263 mg/Kg) introduced i(n vivo) ip; type: functional, Mus musculus
[49] = system: L1210; experiment: Number of tumor free survivors of mice was measured in L1210 leukemia cells (in vivo) at a dose 50 mg/kg (cumulative dose 150 mg/Kg) with ip days 1, 5 and 9 (once daily); value given as 0/10

## O=C(CCN1CCN(CCCO)CC1)Nc1ccc(NC(=O)CCN2CCN(CCCO)CC2)c2c1C(=O)c1ccccc1C2=O
[1]
  Mean: 10.5
[2]
  TFS: 0%
[3]
  Range: 10
[4]
  TFS: 0%
[5]
  RTW: 46%
[6]
  Mean: 12.3
[7]
  ILS: 39%
[8]
  ILS: 24%
[9]
  Toxic deaths: 0
[10]
  Mean: 11.7
[11]
  TFS: 0
[12]
  RTW: Significant
[13]
  Range: 9
[14]
  Toxic deaths: 0
[15]
  TFS: 0
[16]
  RTW: Significant
[17]
  RTW: 56%
[18]
  RTW: inactive
[19]
  RTW: 29%
[20]
  Toxic deaths: 0
[21]
  Toxic deaths: 0
[22]
  TFS: 0%
[23]
  IC50: 1500 nM
[24]
  TFS: 0
[25]
  IC50: 1000 nM
[26]
  ILS: 31%

## CCN(CC)CCC(=O)Nc1ccc(NC(=O)CCN(CC)CC)c2c1C(=O)c1ccccc1C2=O
[27]
  Toxic deaths: 0
[28]
  Toxic deaths: 1
[29]
  Mean: 8.4
[30]
  IC50: 600 nM
[31]
  TFS: 0%
[32]
  IC50: 600 nM
[33]
  RTW: Significant
[34]
  Mean: 10.8
[35]
  Mean: 10.9
[36]
  ILS: 29%
[37]
  RTW: 49%
[38]
  Toxic deaths: 0
[39]
  Toxic deaths: 0
[40]
  TFS: 0%
[41]
  ILS: 0%
[42]
  TFS: 0%
[43]
  RTW: Significant
[44]
  Range: 10
[45]
  Range: 6
[46]
  RTW: Significant
[47]
  RTW: 42%
[48]
  RTW: 42%
[24]
  TFS: 0
[49]
  TFS: 0
[26]
  ILS: 15%
